Screens as filed in PubChem.
Dynein cargo inh – inhibitors of GR-EGFP nuclear translocation, primary screen, dynein cargo transport inhibitor project, imaging, high-content, 3617.4 mouse cells; test concentration mostly 20 µM; stimulated with dexamethasone, 1 µM; stronger effect = lower value; z-score, hits read low; 220,000 compounds, 0.47% hits; AID 1381, 2008;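 active means plate z-score of nuclear minus cytoplasmic receptor signal below a set negative limit, without overly bright fluorescence or cell loss, cut at about -3.5 in these data, passing the limit was not always enough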;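 further: z-score of nuclear minus cytoplasmic ring GR-EGFP intensity difference per well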
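medium = tetracycline-free induction medium containing charcoal-stripped FBS | also added = 1.0 µM final dexamethasone stimulus | schedule = 48 h induction, 1 h compound, 30 min dex at 37 °C | technique = fixed, Hoechst-stained cells imaged at 10x for EGFP | measure = GR-EGFP nuclear translocation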
CHOP inh – inhibitors of CHOP promoter induction, primary screen, cell-based, unfolded protein response, luciferase reporter; CHO-K1 CHOP-promoter luciferase, tunicamycin-induced, 15-18 h; inhibition, % at 10 µM; 220,000 compounds, 3.8% hits;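 active means compounds that reduced the stress-induced luciferase reporter signal by more than about 70% of percent inhibition, limit read from the data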
L major viab – Leishmania major promastigote growth inhibition, primary screen; Leishmania major promastigotes, resazurin fluorescence viability; AID 1063, 2008; inhibition, % at 10 µM; 200,000 compounds, 9% hits; in the data active means inhibition above about 50%;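 further: promastigotes grown with compound for 44 hours at 28 °C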
b-catenin transl – modulators of beta-catenin nuclear translocation, primary screen, imaging, HeLa cells, immunofluorescence, high-content; 190,000 compounds, 0.3% hits; nuclear translocation activity, % at 5 µM; AID 1665, 2009;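 active means nuclear translocation activity above 50% at 5 µM, with a well cell count of 50 or more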;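 further: per-cell ratio of nuclear to cytoplasmic median beta-catenin stain intensity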
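System: HeLa cells, endogenous beta-catenin; compound dosing: 5 µM primary single dose, 0.1% DMSO, 0.02–20 µM confirmation series; incubation: 24 h compound exposure at 37°C, 5% CO2; signal: beta-catenin immunofluorescence imaging with DAPI; evaluation: % activation, nuclear-to-cytoplasmic median beta-catenin signal ratio per cell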
MT stabilize HCS – microtubule stabilizers in HeLa cells, primary screen, imaging, high-content imaging. 200,000 compounds, 0.83% hits. % tubulin-high responders, % at 10 µM. AID 2205, 2009. HeLa tubulin immunostaining HCS, 24 h; share of cells brighter than vehicle mean+2SD;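 active means plate Z-score above 3 for both tubulin-high and condensed-nucleus cell shares, with cell loss under 80%, at 10 µM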;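 further: anti alpha tubulin signal scored within the nucleus-defined area of each cell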
Autophagy mod – autophagy modulators in MEF cells, primary screen, imaging, high-content, MEF GFP-LC3; MEF GFP-LC3 puncta imaging; test concentration mostly 10 µM; calls only at 10 µM (by protocol); 190,000 compounds, 0.98% hits;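 active means percentage of spot-positive cells more than 3 SD above its plate mean, without a fluorescence outlier flag or 80% toxicity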
Of the large screens only hits and unclear results are named; the others gave an inactive call. Rows were chosen to be rich in hits. Some 12% of all compounds tested hit in one or more screens of this group.

Cc1[nH]c2ccccc2c1/C=C/c1nc2ccccc2c(=O)n1CCO	none
CCN(CC(=O)Nc1ccc([N+](=O)[O-])cc1OC)CC(=O)NC(C)(C)C	L major viab 71
O=C(CSc1ccsc1[N+](=O)[O-])N1CCN(c2ccccn2)CC1	none
CSC1=N/C(=C\c2ccc(C)o2)C(=O)S1	none
Cc1ccc(NC(=S)N(CCN(C)C)Cc2cc3cccc(C)c3[nH]c2=O)cc1	none
Fc1ccc(Cn2nnnc2CN2CCN(C3CCCC3)CC2)cc1	L major viab 94
CNCCC1Sc2ccccc2Oc2ccccc21 (stereo not given)	L major viab 95
COc1ccc(C(CNC(=O)Cc2c(F)cccc2Cl)N2CCCCC2)cc1 (stereo not given)	none
CC(C)(C)c1cc(Cl)c(O)c(NC(=S)NC(=O)c2cccnc2)c1	CHOP inh 73.1
COc1ccc2cc(S(=O)(=O)N3CCCCCC3)ccc2c1	L major viab 57
CCS(=O)(=O)C(C)(CCl)C(=O)Nc1ccc(C(=O)OC)cc1 (stereo not given)	none (no result: L major viab, MT stabilize HCS, Autophagy mod)
Cc1no[n+]([O-])c1COc1ccc(/C=N/n2nnnc2N)cc1	L major viab 57.5
COc1ccc([N+](=O)[O-])cc1NC(=O)c1ccccc1SC	none
O=c1c(F)cn(C2CCCO2)c(=O)n1Cc1ccc(Cl)cc1 (stereo not given)	none
Fc1ccc(Nc2nc(N3CCOCC3)c3ccccc3n2)cc1	none (no result: Dynein cargo inh, CHOP inh, L major viab, MT stabilize HCS, Autophagy mod)
CCOc1ccccc1OCCC(=O)OCC(=O)c1ccc[nH]1	none
CCc1ccc(C2CC(c3ccccc3)Nc3nc(N)nn32)cc1 (stereo not given)	none
COC(=O)c1ccc(Cl)c(NC(=O)CN(c2ccccc2)S(=O)(=O)c2ccc(OC)cc2)c1	none
C/C=C/C(=O)Nc1nnc(-c2ccccc2C)s1	CHOP inh 85
Cc1ccccc1-c1nnn(CC(=O)N2CCN(S(=O)(=O)c3ccc(Cl)cc3)CC2)n1	L major viab 53.4
CCOc1ccc2nc(NCCCNS(=O)(=O)c3ccccc3)c(C#N)cc2c1	none
CN1CCN(Cc2cc(COCc3ccccc3)c3cccnc3c2O)CC1	L major viab 100.5 (no result: CHOP inh)
CCN1C(=O)/C(=C/C=C2/Sc3ccc4ccccc4c3N2CCO)SC1=S	L major viab 65
O=C1N2CCSC2=NC1(NS(=O)(=O)c1ccccc1)C(F)(F)F (stereo not given)	none
COc1ccc(CCN(C)S(=O)(=O)c2ccc(Cl)nc2)cc1OC	none
C=C(C)C(=O)Nc1nnc(-c2ccccc2C)s1	none
CC(C)c1ccccc1NC(=O)CNCCc1ccc(C(F)(F)F)cc1	CHOP inh 75.8 (no result: L major viab, MT stabilize HCS, Autophagy mod)
O=C1N/C(=C\c2ccccc2)c2ccccc21	MT stabilize HCS 20 (no result: CHOP inh)
CS(=O)(=O)N(CC(=O)N1CCN(C(c2ccccc2)c2ccccc2)CC1)C1CCCCC1	CHOP inh 79, L major viab 92
O=C(O)C1CCN(C(=O)CCc2ccccc2)CC1	none (no result: L major viab, MT stabilize HCS, Autophagy mod)
CCOc1ccccc1NC(=S)N1CCN(c2nc(-c3ccc(F)cc3)cs2)CC1	L major viab 90
CNc1cc(N2CCCC2)ccc1[N+](=O)[O-]	none
COc1cc(/C=C/C(=O)OCC(=O)Nc2ccc(S(=O)(=O)N3CCCC3)cc2)ccc1O	none
